Lmaj promast: Leishmania major promastigote growth inhibition | Leishmania major promastigotes, resazurin fluorescence viability | inhibition, % at 10 µM | 200,000 tested, 9% active | AID 1063;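 note: promastigotes grown with compound for 44 hours at 28 °C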
Rad51 HR inh: blocks human Rad51 in homologous recombination; hRad51 DNA strand exchange, fluorescence dequenching; inhibition, % at 10 µM; 200,000 tested, 0.085% active; AID 1385; Q06609;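 active = inhibition above 40% at the single screening dose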;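 note: 0% = DMSO control wells and 100% = blanks with heterologous ssDNA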
Target sequence (Q06609 whole entry, looked up): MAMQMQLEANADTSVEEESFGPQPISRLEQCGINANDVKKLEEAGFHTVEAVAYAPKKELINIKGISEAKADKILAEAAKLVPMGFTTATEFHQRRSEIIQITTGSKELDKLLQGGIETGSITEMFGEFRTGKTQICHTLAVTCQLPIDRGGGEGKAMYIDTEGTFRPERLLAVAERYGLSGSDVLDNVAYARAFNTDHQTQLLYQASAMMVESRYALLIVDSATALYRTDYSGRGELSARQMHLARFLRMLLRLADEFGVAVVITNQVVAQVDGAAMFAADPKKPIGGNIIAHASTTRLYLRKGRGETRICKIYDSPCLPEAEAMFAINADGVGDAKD
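Assay system: Human Rad51 nucleoprotein filaments preassembled on unlabelled ssDNA | Reagent: Donor/quencher-labelled 47-bp dsDNA substrate | Doses: One concentration, 10 µM final | Times: 37 °C 15-min filament assembly, 30-min compound preincubation, 15-min exchange | Technique: Fluorescein emission 520 nm, excitation 485 nm | Benchmarks: Plate control and blank wells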
PKD1 kinase inh: inhibitors of human PKD1 kinase | 200,000 tested, 0.056% active | inhibition, % (no concentration beside the values) | Q15139 | PKD1 kinase fluorescence polarization assay | AID 797
Wee1 degr inh: human Wee1 degradation inhibition, primary screen; P30291; HeLa Luc-Wee1K328M stability, luciferase luminescence; 100% = proteasome inhibitor MG132 effect; reporter increase, % at 5 µM; 220,000 tested, 1.2% active; AID 1321;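 active = activation above the mean of all tested compounds plus 3 SD, set per screening run, cut at about 8.8% in these data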;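 note: cells exposed to compound for 20 h before luminescence read; 0% = DMSO alone and 100% = MG132 at 30 µM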
Arbovirus inh: antivirals against arbovirus infection. arbovirus infection cell-based antiviral screen. inhibition, % at 10 µM. 200,000 tested, 0.37% active. AID 1251; in the data active = inhibition above about 30%
CHOP inh: inhibitors of CHOP induction in ER stress response | AID 2732 | inhibition, % at 10 µM | CHO-K1 CHOP-promoter luciferase, tunicamycin-induced, 15-18 h | 220,000 tested, 3.8% active;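 active = compounds that reduced the stress-induced luciferase reporter signal by more than about 70% of percent inhibition, limit read from the data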;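 note: 0% = tunicamycin plus vehicle and 100% = wells without tunicamycin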
* hit, by the source's call; nt = no result shown. A selection: hits, their analogues and other compounds. The true share with any hit is near 12%. Cut-off read from the data, not from the text of the source, unless noted: active = inhibition above about 50%; inactive = the rest.

SMILES	Lmaj promast	Rad51 HR inh	PKD1 kinase inh	Wee1 degr inh	Arbovirus inh	CHOP inh
OC(CNCc1ccccc1)(c1ccc(F)cc1)c1ccc(F)cc1	10.1	-1.4	-7.1	5.5	-20.6	67.8
O=C(OCc1ccccn1)c1ccc(COc2ccc3ccccc3c2)o1	nt	-0.9	nt	8.5	nt	27.8
O=C(CN1CCCCC1)Nc1ccc(S(=O)(=O)N2CCOCC2)cc1	96.8*	7.0	-2.4	-2.2	7.0	8.9
O=C(c1ccc(N2C(=O)C3CC=C(Cl)CC3C2=O)cc1)N1CCCCC1 (configuration not stated)	-5.1	5.4	-4.9	1.2	-2.8	-0.4
NC(=S)N/N=C/c1ccc(-c2cc(Cl)ccc2Cl)o1	100.4*	4.2	-3.1	-0.8	-28.1	-12.4
CN(CC(=O)Nc1cccc(F)c1)CC(=O)Nc1cccc(S(N)(=O)=O)c1	nt	3.0	nt	0.3	nt	-11.3
c1cnc2ccc(C(c3nnnn3C3CCCCC3)N3CCCCC3)cc2c1 (configuration not stated)	28.4	12.2	0.4	0.1	-12.4	-29.1
COc1c(Br)cc([N+](=O)[O-])c(OC)c1C(=O)NC(=O)Nc1nc(C)cc(C)n1	nt	6.6	nt	0.1	nt	14.7
CC(C)(C)c1ccc(C(=O)N/C(N)=N/c2nc3ccccc3o2)cc1	6.3	-3.8	0.9	4.0	5.8	14.7
Cc1ccccc1OCC(=O)N1CCCc2ccccc21	53.1*	2.5	6.2	-0.7	-3.5	29.5
CCSCc1nnc(SCC(=O)Nc2ccc(OC)cc2)n1C	0.9	0.4	5.4	-2.7	-0.6	5.2
C=CCNCCCCOc1ccccc1-c1ccccc1	98.0*	-0.9	11.3	-4.6	-15.6	28.2
CCC(Sc1nc2cc3c(cc2c(=O)n1Cc1ccco1)OCO3)C(=O)Nc1ccccc1OC (configuration not stated)	3.6	0.1	-6.0	-1.5	-16.1	51.8
CCOC(=O)NC(NC(=S)Nc1ccc(OCC)cc1)C(Cl)(Cl)Cl (configuration not stated)	-4.1	-5.0	4.6	0.4	-3.6	-56.3
CCN(CC(=O)Nc1ccc(C(C)=O)cc1)CC(=O)Nc1cccc(OC)c1	0.6	-6.3	-7.2	-1.3	-2.8	14.9
CCn1cc(CN2CCN(CCc3ccccc3)C(CCO)C2)c(C)n1 (configuration not stated)	-1.3	-0.8	-2.4	-0.4	-7.6	-2.0
O=C1N/C(=N\N=C\c2cccnc2)SC1Cc1ccc(SC(F)F)cc1 (configuration not stated)	74.4*	-0.7	-8.6	-1.4	-37.4	34.7
Cc1cc(C)c2c(N)c(C(=O)c3ccccc3)sc2n1	nt	7.7	nt	10.7*	nt	10.6
CCOC(=O)c1ccc(NC(=S)NCCCN2CCN(C3CCCCC3)CC2)cc1	53.2*	4.5	-8.2	-1.2	-18.1	8.8
CCN(CC)CCN(Cc1cc2cc(C)c(C)cc2[nH]c1=O)C(=S)NCc1ccco1	60.0*	19.1	-3.1	0.1	-20.2	33.4
CCOCCCNC(=O)c1ccc(N2CCCC2)c(NS(=O)(=O)c2ccc(C)cc2)c1	7.7	-3.2	4.4	-1.2	-7.8	10.9
Cc1oc(-c2cccs2)nc1CN1CCN(CCC(C)C)C(CCO)C1 (configuration not stated)	83.6*	-2.3	0.4	-2.0	-5.4	3.8
O=[N+]([O-])c1cc(-c2n[nH]c(-c3ccccc3)n2)cc([N+](=O)[O-])c1	97.8*	-2.6	18.2	-1.4	1.3	94.0*
CN(Cc1ccccc1)c1ncnc2c1cnn2-c1ccccc1	9.0	4.2	-5.0	5.3	10.0	56.7
CCOc1c(Br)cc(CNC2CCCCCCC2)cc1OC	59.9*	-6.3	-12.5	-4.8	-1.5	-16.8
SMILES	Lmaj promast	Rad51 HR inh	PKD1 kinase inh	Wee1 degr inh	Arbovirus inh	CHOP inh
Cc1cccc(-n2c(SCc3ccc([N+](=O)[O-])cc3)nnc2-c2c[nH]c3ccccc23)c1	21.4	32.1	-2.4	0.4	-1.5	24.6
CC1C2=C(CCCC2=O)N(c2cccc3ccccc23)C2=C1C(=O)CCC2	54.6*	nt	1.6	-2.4	nt	nt
COc1cc(/C=C/C(=O)c2ccc(C)c([N+](=O)[O-])c2)cc(OC)c1O	79.4*	0.4	3.5	-2.9	-34.4	-26.2
O=C1/C(=C/c2ccc(N3CCCC3)cc2)NC(=S)N1C1CC1	30.3	5.3	-3.2	1.5	2.0	-5.0
Cc1[nH]n2c(=O)c3c(nc2c1-c1ccccc1)CCCC3	99.0*	6.2	6.7	-2.1	-15.2	22.9
O=C(Nc1cnn(C23CC4CC(CC(C4)C2)C3)c1)c1cnn2c(C(F)(F)F)cc(-c3ccco3)nc12	82.4*	1.9	-8.5	-1.7	-16.6	41.0
Cc1oc2c(CN3CCCC3)c(O)ccc2c(=O)c1-c1ccccc1	5.1	nt	-2.1	-1.1	-6.2	3.4
Cc1ccc(C(=O)OCn2ncc(Cl)c(Cl)c2=O)cc1	100.6*	-0.2	-6.1	1.8	-32.8	106.6*
CCN(CC)CCNCc1ccc(-c2ccc(Cl)cc2)o1	90.8*	-7.1	-2.4	1.0	-30.8	82.0*
CC[n+]1c(C)sc2cc(C)ccc21	-1.5	15.7	-5.0	-4.1	-12.3	23.4
CC1=C(CCN2CCN(C3CCCC3)C(CCO)C2)C(C)(C)CCC1 (configuration not stated)	82.8*	7.0	0.6	-3.7	17.7	-3.9
CCCCN1C(=O)C(=O)N(CC(=O)Nc2cc(OCC)c(N3CCOCC3)cc2OCC)C1=O	0.4	nt	-3.4	1.9	2.6	8.0
C=CCn1c(Cc2csc(N)n2)nnc1SCC(=O)Nc1ccccc1C(F)(F)F	-6.5	-5.6	-1.2	1.7	4.5	30.2
COc1ccc(CCNC(=O)c2ccc(CNS(=O)(=O)c3ccccc3)cc2)cc1OC	69.8*	9.8	-10.1	3.6	-24.8	19.2
CO[C@@]1(NC(=O)Cc2cccs2)C(=O)N2C(C(=O)O)=C(COC(N)=O)CS[C@@H]21	12.2	-13.4	-13.1	10.0*	5.8	12.2
O=C1c2ccccc2NC(c2ccc3c(c2)OCO3)N1O (configuration not stated)	-10.4	2.5	1.1	0.8	-19.9	13.3
CC(CCc1ccccc1)N1CCN(Cc2ccccc2)CC1 (configuration not stated)	96.5*	nt	-4.9	1.7	-4.7	13.1
OC(COCc1ccccc1)Cn1cnc2ccccc21 (configuration not stated)	-5.2	nt	3.2	-0.2	2.2	0.3
COC(=O)c1cnn2c(C(F)(F)F)cc(-c3ccc(F)cc3)nc12	-5.9	-2.9	-6.9	2.6	5.6	20.6
O=C(CSc1ncnc2c1cnn2-c1ccc(F)cc1)NCc1ccc2c(c1)OCO2	62.9*	2.0	0.1	-3.1	-11.0	88.6*
Cc1ccc(/C=C/C(=O)c2ccccc2O)cc1	nt	10.9	nt	0.2	nt	-83.5

Assay outcomes: PubChem BioAssay, several laboratories
